From ChEMBL document CHEMBL4665652, “Discovery of novel quinoline sulphonamide derivatives as potent, selective and orally active RORγ inverse agonists” (Bioorg Med Chem Lett, 2019)

Columns and labels:
[1] = Stability in human microsomes assessed as unbound intrinsic clearance; format: ADME, Microsome
Method in brief: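 Unbound intrinsic clearance measured in human and mouse liver microsomes, expressed in L/h/kg. Values are geometric means of at least two separate runs.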

[2] = In vivo inverse agonist activity at RORgamma in MOG(35-55) peptide/PTX-induced mechanistic C57BL/6 mouse model assessed as anti-CD3 induced IL-6 level in serum at 100 mg/kg, po dosed for 5 days during MOG/PTX priming and followed by 45 mins prior to anti-CD3 challenge and measured after 2 hrs relative to control; format: functional; conditions: time 5 day
Method in brief: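 Mice immunized with mouse MOG35-55 peptide plus pertussis toxin. After 5 days, compound given orally as a suspension in methylcellulose 400cp + 1% poloxamer, 45 min before an anti-CD3 challenge. Circulating cytokines measured 2 h later. Comparison vs vehicle by Dunnett post test.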

CL free [1]: 33 mL/min/kg
SMILES: CNC(=O)[C@@H]1CCCN1S(=O)(=O)c1ccc(Cl)c(COc2cccc3c(-c4cncn4C)cc(C(C)C)nc23)c1Cl
Activity [2]: -21%
